“Also recorded” adds a separate entry of the source.
Tests used:
Cellular toxicity = type: cell-based; settings: high micromolar concentrations
HeLaLIN28A = test: let-7-sensitive dual luciferase reporter assay, HeLaLIN28A; type: cell-based, human; settings: LI71 50–100 μM, 48 hr
How it was run: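 A HeLa clone stably expressing low-level FLAG-LIN28A plus the 8×let-7 Renilla/firefly dual-luciferase sensor was treated 48 hr with vehicle (DMSO) or test compound at the indicated concentrations. Dual luciferase activity was then assayed, with firefly as internal control. Runs used 3 or 5 biological replicates; Student's t test against vehicle.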

K562 leukemia cells = test: qPCR of microRNA species in K562 cells; type: cell-based, human; settings: 100 μM, 48 hr
How it was run: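 K562 leukaemia cells, or DKO+A mESCs (Lin28a/Lin28b double-knockout re-expressing wild-type LIN28A, in LIF/2i), were treated 48 hr with 100 μM test compound or vehicle. Total RNA was isolated with TRIzol and cDNA made with the miScript system. Mature and precursor microRNAs were quantified with specific primer assays relative to U6; n = 6 over two independent experiments.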

TUT4 = TUT4 (Mus musculus, UniProt B2RX14); test: Uridylation assay without LIN28; type: biochemical
[1] = target: CSD (residues 16–136) of LIN28 (Homo sapiens, UniProt Q9H9Z2); test: Saturation transfer difference spectroscopy, CSD; type: binding; settings: CSD alone
Sequence of CSD (residues 16–136) of LIN28 (Q9H9Z2 16-136): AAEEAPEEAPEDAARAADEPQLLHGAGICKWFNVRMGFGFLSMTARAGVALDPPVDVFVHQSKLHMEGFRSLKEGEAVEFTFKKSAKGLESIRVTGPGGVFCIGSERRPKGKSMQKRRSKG
How it was run: (§1)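 Protein was dialysed overnight into 20 mM Bis-Tris pH 6.0, 100 mM NaCl, 10% v/v glycerol-d8, 5 mM DTT and D2O. Test compound was dissolved in DMSO-d6. Samples held 100 μM compound and 5 μM protein in dialysis buffer. STD spectra were collected at 700 MHz, irradiating the macromolecule only at −2 ppm, with a 2 s transfer delay.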

LIN28ΔK102 = LIN28ΔK102 (Homo sapiens, UniProt Q9H9Z2, K102A); test: Saturation transfer difference spectroscopy, K102A mutant; type: binding; settings: K102A mutation, compared with LIN28Δ
Sequence of LIN28ΔK102 (Q9H9Z2 16-187 K102A): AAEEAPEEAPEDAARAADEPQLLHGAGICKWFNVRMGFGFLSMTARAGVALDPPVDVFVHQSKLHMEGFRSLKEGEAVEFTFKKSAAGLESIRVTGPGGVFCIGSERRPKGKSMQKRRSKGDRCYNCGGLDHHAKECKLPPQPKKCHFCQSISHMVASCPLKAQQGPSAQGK
How it was run: as §1

human LIN28Δ = human LIN28Δ (Homo sapiens, UniProt Q9H9Z2); test: Saturation transfer difference spectroscopy, LIN28Δ; type: binding; settings: 100 μM compound, 5 μM LIN28
Sequence of human LIN28Δ (Q9H9Z2 16-187, stated change not applied): as the sequence (Q9H9Z2 16-187 K102A) above, with A87K counted along it
How it was run: as §1

HeLaLIN28B = test: let-7-sensitive dual luciferase reporter assay, HeLaLIN28B; type: cell-based, human; settings: LI71 50–100 μM, 48 hr
How it was run: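 HeLa clone stably expressing N-FLAG-LIN28B at low level, from retroviral transduction, puromycin selection and single-cell sorting. Cells were lentivirally transduced with the let-7 dual luciferase sensor: LTR-driven Renilla with eight let-7 sites in the 3′ UTR plus HSV-TK firefly control, as a G418-selected polyclonal pool. Cells received test compound or DMSO vehicle, then were lysed for dual luciferase readout normalised to blank samples.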

[2] = target: T1, mouse LIN28Δ, mouse TUT4 and pre-let-7g (Mus musculus, UniProt Q8K3Y3); test: LIN28-mediated let-7 oligouridylation assay; type: biochemical; settings: 40 μM compound, 37°C, denaturing PAGE
T1 sequence (Q8K3Y3 16-184): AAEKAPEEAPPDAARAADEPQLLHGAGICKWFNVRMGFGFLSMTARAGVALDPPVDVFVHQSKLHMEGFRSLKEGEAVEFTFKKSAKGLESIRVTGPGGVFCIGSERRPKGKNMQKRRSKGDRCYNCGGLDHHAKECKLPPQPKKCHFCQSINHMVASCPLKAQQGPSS
T1 sequence (B2RX14 230-1424 partner): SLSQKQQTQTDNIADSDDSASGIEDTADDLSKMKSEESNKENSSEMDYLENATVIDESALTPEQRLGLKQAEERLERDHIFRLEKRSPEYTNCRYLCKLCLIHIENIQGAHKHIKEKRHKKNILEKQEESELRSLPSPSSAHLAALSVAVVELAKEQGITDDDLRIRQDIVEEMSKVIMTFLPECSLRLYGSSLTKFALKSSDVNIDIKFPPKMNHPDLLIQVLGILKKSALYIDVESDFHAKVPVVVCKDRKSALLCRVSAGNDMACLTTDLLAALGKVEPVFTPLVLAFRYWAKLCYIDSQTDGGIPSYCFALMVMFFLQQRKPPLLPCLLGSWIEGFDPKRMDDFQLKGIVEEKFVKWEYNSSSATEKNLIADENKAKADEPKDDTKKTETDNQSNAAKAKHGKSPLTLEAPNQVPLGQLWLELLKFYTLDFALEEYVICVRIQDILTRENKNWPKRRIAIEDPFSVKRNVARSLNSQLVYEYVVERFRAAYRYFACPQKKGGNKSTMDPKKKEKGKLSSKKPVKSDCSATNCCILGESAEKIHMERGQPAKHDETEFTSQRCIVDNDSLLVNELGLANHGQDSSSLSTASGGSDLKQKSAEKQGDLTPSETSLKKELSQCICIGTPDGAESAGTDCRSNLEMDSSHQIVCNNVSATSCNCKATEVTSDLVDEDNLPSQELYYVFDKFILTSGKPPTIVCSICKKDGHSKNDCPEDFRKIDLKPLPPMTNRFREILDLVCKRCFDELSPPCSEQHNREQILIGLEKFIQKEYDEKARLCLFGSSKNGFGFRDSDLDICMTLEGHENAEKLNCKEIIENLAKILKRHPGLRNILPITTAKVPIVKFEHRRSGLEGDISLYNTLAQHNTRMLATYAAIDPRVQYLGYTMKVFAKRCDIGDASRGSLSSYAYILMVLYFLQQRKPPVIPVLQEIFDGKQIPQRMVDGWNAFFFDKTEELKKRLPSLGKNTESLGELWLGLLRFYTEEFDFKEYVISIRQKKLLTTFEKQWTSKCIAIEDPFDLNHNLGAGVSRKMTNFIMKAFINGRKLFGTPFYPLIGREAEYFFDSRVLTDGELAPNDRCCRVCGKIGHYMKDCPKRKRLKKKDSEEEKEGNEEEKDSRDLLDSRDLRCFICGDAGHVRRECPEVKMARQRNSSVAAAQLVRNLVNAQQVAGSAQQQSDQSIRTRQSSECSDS
How it was run: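 Mouse LIN28A, mouse TUT4 (230–1424) and in vitro-transcribed, T4 PNK-radiolabelled pre-let-7g were incubated with test compound (40 μM screen; 80 μM follow-up) for 40 min at 37°C. Buffer: 20 mM Tris 7.5, 5% glycerol, 6 mM MgCl2, 6 mM DTT, 50 μM ZnCl2, 40 mM KCl, 200 μM UTP. Reactions were stopped with EDTA/SDS/proteinase K (50°C, 30 min) and run on denaturing PAGE. RNA and DMSO served as controls.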

apoptosis = test: Annexin V flow cytometry; type: cell-based; settings: 100 μM, 48 hr
How it was run: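 Cells exposed to 100 μM test compound or vehicle for 48 hr, then harvested and stained with APC-conjugated annexin V following the kit protocol before flow cytometry.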

[3] = target: mouse LIN28Δ:preE-let-7d complex (Mus musculus, UniProt Q8K3Y3); test: HSQC spectroscopy; type: binding; settings: 15N-labeled mouse LIN28Δ with unlabeled preE-let-7d
Solubility in solution = type: physicochemical; settings: water / solution

CCOc1cccc2c1N[C@@H](c1ccc(C(=O)O)cc1)[C@H]1CC=C[C@@H]21 [LI71]
Cellular toxicity (Cellular toxicity): low cellular toxicity | Relative Renilla luciferase activity (HeLaLIN28A): significantly reduce the relative Renilla luciferase activity | let-7 precursor species (K562 leukemia cells): not correlated with increased levels of let-7 precursor species | miR-16 (non-LIN28-regulated microRNA) (K562 leukemia cells): small but significant effect | miR-93, miR-99a and miR-151 (non-LIN28-regulated microRNAs) (K562 leukemia cells): did not observe significant effects | Mature let-7 species (K562 leukemia cells; vs DMSO): significant increase in several let-7 species | Catalytic activity of TUT4 when LIN28 is not present (TUT4): does not abolish catalytic activity of TUT4 | Saturation transfer difference signals [1]: induces the LI71 saturation transfer difference signals | Saturation transfer difference signal (LIN28ΔK102): increases the saturation transfer difference signal | Saturation transfer difference peaks (human LIN28Δ): saturation transfer difference peaks of LI71 occur | Relative Renilla luciferase activity (HeLaLIN28B): significantly reduce the relative Renilla luciferase activity | Inhibition of LIN28-mediated oligouridylation [2]: completely inhibited | Apoptosis (apoptosis): did not increase apoptosis | HSQC peak intensity changes [3]: minor intensity reductions for a number of residues | Solubility (Solubility in solution): better water solubility; also recorded: ample solubility in solution
